46 molecules from ChEMBL document CHEMBL4602721, “Discovery of Potent Inhibitors against P-Glycoprotein-Mediated Multidrug Resistance Aided by Late-Stage Functionalization of a 2-(4-(Pyridin-2-yl)phenoxy)pyridine Analogue” (J Med Chem, 2020) can be followed below.

Structures are written as SMILES.

In series [1] the target is T1, ATP-dependent translocase ABCB1 (Homo sapiens, UniProt P08183). Kind of series: Reversal of Pgp-mediated DOX resistance in human SW620/AD300 cells assessed as potentiation of DOX-induced cytotoxicity by measuring inhibition of cell proliferation at 1 uM incubated for 48 hrs by SRB assay (reference value: 5.3 +/- 3 %). It is filed as cell-based. Background: In SRB staining, fixed cells bind dye roughly in proportion to their protein.
T1 sequence (P08183 whole entry): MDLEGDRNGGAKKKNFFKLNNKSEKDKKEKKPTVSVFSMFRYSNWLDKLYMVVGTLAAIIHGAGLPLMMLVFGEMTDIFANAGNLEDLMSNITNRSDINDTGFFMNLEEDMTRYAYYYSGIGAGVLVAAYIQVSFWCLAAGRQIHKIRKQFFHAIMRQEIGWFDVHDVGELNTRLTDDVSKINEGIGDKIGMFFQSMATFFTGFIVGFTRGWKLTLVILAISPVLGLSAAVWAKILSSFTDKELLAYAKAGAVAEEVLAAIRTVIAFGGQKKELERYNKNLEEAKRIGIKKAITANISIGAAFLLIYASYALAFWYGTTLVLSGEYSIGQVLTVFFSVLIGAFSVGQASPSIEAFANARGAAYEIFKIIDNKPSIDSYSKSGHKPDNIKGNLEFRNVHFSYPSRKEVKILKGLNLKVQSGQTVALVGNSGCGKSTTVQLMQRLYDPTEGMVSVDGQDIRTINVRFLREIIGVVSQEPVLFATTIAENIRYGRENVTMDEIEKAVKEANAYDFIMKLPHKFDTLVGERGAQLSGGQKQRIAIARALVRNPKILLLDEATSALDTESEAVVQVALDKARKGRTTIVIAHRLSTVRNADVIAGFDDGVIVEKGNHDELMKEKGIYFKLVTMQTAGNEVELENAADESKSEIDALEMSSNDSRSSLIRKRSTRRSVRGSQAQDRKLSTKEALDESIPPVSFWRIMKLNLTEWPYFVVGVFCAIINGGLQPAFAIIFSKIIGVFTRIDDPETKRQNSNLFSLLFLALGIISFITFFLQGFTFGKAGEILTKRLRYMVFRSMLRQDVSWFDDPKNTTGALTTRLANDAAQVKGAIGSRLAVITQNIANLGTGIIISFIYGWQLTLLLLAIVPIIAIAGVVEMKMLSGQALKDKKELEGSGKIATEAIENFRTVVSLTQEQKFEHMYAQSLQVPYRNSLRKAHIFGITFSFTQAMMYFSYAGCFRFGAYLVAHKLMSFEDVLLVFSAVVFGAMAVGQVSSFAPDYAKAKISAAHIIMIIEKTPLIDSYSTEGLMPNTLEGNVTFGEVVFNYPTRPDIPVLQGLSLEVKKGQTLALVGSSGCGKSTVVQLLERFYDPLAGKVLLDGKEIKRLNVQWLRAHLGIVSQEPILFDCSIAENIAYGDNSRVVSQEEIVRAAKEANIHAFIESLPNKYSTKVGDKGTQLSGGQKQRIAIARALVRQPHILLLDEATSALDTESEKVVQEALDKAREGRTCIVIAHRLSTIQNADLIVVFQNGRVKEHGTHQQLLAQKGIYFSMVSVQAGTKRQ

In series [2] the target is T1, ATP-dependent translocase ABCB1. The series can be described thus: Reversal of Pgp-mediated DOX resistance in human SW620/AD300 cells assessed as potentiation of DOX-induced cytotoxicity by measuring change in DOX IC50 at 1 uM incubated for 48 hrs by SRB assay relative to DOX alone. It is filed as cell-based. As to conditions: sw620/ad300, 48 h.
A short description of series [3]: Cytotoxicity against human SW620/AD300 cells assessed as cell growth inhibition at 10 uM incubated for 48 hrs by SRB assay relative to control. The settings on record: read-out: GI. The class given is cell-based.
A further series relates to K562/A02. The series can be described thus: Potentiation of DOX-induced anti tumor activity against human K562/A02 cells xenografted in BALB/c mouse assessed as tumor size at 3 mg/kg, iv administered every 2 days for 14 days measured during compound dosing by caliper method (reference value: 610 mm3). The class given is functional. Put shortly: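 Mice bearing subcutaneous ABCB1-overexpressing K562/A02 xenografts treated with DOX alone, modulator alone, or combinations (verapamil as comparator) for 14 days; tumor volume measured every two days.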
In general terms: A xenograft is tissue or cells of one species grown in another, often human tumour cells in immunodeficient mice.

Regarding `Cn1c(-c2ccccc2)c(/C=C/C(=O)NN2C(=O)c3ccccc3C2=O)c2cccnc21`, in series [1], the inhibition at 1 µM was 18.9%.

In the case of `COc1cc2c(cc1OC)CN(CCc1ccc(NC(=O)/C=C/c3c(-c4ccccc4)oc4ccccc4c3=O)cc1)CC2`, in series [2], the “fold change (FC)” value was found to be 24.55. Also, the inhibition at 1 µM in series [1] worked out at 55.2%.

Take `COc1cc2c(cc1OC)CN(CCc1ccc(NC(=O)/C=C/c3ccc(Oc4cc(O)c(-c5ccccn5)c(O)c4)nc3)cc1)CC2`: the “fold change (FC)” value in series [2] turned out to be 42.81. The inhibition at 1 µM in series [1] is 56.3%.

In the case of `COc1cc2c(cc1OC)CN(CCc1ccc(NC(=O)C(O)c3c(-c4ccccc4)n(C)c4ccccc34)cc1)CC2` (stereo not given), the “fold change (FC)” value in series [2] is 30.35. Moreover, the inhibition at 1 µM in series [1] stood at 55.3%.

Regarding `COc1cc2c(cc1OC)CN(CCc1ccc(NC(=O)/C=C/c3ccc(Oc4c(I)cc(-c5ccccn5)cc4I)nc3)cc1)CC2`, the “fold change (FC)” value in series [2] is 28.3. The inhibition at 1 µM in series [1] is 53.2%.

Regarding `Cn1c(-c2ccccc2)c(/C=C/C(=O)NN2Cc3ccccc3C2=O)c2cccnc21`, the inhibition at 1 µM in series [1] came out at 18.5%.

Take `COc1cc2c(cc1OC)CN(CCc1ccc(NC(=O)/C=C/c3ccc(Oc4ccc(-c5ccccn5)c(F)c4)nc3)cc1)CC2`: the inhibition at 1 µM in series [1] was found to be 49.8%.

With `COc1cc2c(cc1OC)CN(C(=O)/C=C/c1c3n(c4ncccc14)Cc1ccccc1-3)CC2`, in series [1], the inhibition at 1 µM was 22.9%.

Consider `COc1ccc(-c2nnc(/C=C/c3c(-c4ccccc4)n(C)c4ncccc34)o2)cc1OC`, for which the inhibition at 1 µM in series [1] is 15.1%.

For the molecule `COc1cc2c(cc1OC)CN(S(=O)(=O)/C=C/c1c(-c3ccccc3)n(C)c3ncccc13)CC2`, in series [1], the inhibition at 1 µM came to 37.9%.

On to `COc1cc2c(cc1OC)CN(CCc1ccc(NC(=O)/C=C/c3ccc(Oc4ccc(-c5ccccn5)c(O)c4)nc3)cc1)CC2`, for which the “fold change (FC)” value in series [2] came to 40.72. Moreover, the inhibition at 1 µM in series [1] is 56.4%.

Turning to `COc1cc2c(cc1OC)CN(CCc1ccc(NC(=O)/C=C/c3ccc(Oc4ccc(-c5ccccn5)c(C)c4)nc3)cc1)CC2`, the “fold change (FC)” value in series [2] is given as 68.14. Besides, the inhibition at 1 µM in series [1] amounted to 58.2%. Moreover, in series [3], the inhibition at 48 h, 10 µM is 17.1%.

For the molecule `[2H]c1c([2H])c(-c2ccccn2)c([2H])c([2H])c1Oc1ccc(/C=C/C(=O)Nc2ccc(CCN3CCc4cc(OC)c(OC)cc4C3)cc2)cn1`, the inhibition at 1 µM in series [1] is 49.5%.

For the molecule `COc1cc2c(cc1OC)CN(CCc1ccc(NC(=O)/C=C/c3c(-c4ccccc4)n(C)c4ncccc34)cc1)CC2`, the “fold change (FC)” value in series [2] amounted to 40.72. Further, the inhibition at 1 µM in series [1] stood at 63%.

With `COc1cc2c(cc1OC)CN(C(=O)/C=C/c1c(-c3ccccc3)n(C)c3ncccc13)CC2`, in series [1], the inhibition at 1 µM came out at 40%.

Take `COc1cc2c(cc1OC)CN(CCc1ccc(NC(=O)C3CC3c3ccc(Oc4ccc(-c5ccccn5)cc4)nc3)cc1)CC2` (stereo not given): the “fold change (FC)” value in series [2] worked out at 43.93. The inhibition at 1 µM in series [1] turned out to be 59%.

On to `COc1cc2c(cc1OC)CN(CCc1ccc(NC(=O)/C=C/c3ccc(Oc4cccc(-c5ccccn5)c4)nc3)cc1)CC2`, for which the “fold change (FC)” value in series [2] was 44.52. Moreover, the inhibition at 1 µM in series [1] is 56.5%.

For the molecule `COc1cc2c(cc1OC)CN(CCc1ccc(NC(=O)c3ccc(Oc4ccc(-c5ccccn5)cc4)nc3)cc1)CC2`, the inhibition at 1 µM in series [1] was 36.1%.

`COc1ccc(C(=O)NNC(=O)/C=C/c2c(-c3ccccc3)n(C)c3ncccc23)cc1OC`: the inhibition at 1 µM in series [1] stood at 10.9%.

Regarding `COc1cc2c(cc1OC)CN(CCc1ccc(NC(=O)/C=C/c3ccc(Oc4ccc(-c5ccccn5)cc4I)nc3)cc1)CC2`, the “fold change (FC)” value in series [2] is 43.93. Besides, the inhibition at 1 µM in series [1] turned out to be 59.2%.

Consider `COc1ccc(C(=O)NN2CC(c3c(-c4ccccc4)n(C)c4ncccc34)=CC2=O)cc1OC`, for which, in series [1], the inhibition at 1 µM was determined as 14%.

As to `COc1ccc2c(C)c(CC(=O)Nc3ccc(CCN4CCc5cc(OC)c(OC)cc5C4)cc3)c(=O)oc2c1`, in series [2], the “fold change (FC)” value is listed as 16.95. In series [1], the inhibition at 1 µM worked out at 50.5%.

In the case of `COc1cc2c(cc1OC)CN(C(=O)CCc1c(-c3ccccc3)n(C)c3ncccc13)CC2`, the inhibition at 1 µM in series [1] is 17.7%.

In the case of `COc1cc2c(cc1OC)CN(C(=O)/C=C(\C)c1c(-c3ccccc3)n(C)c3ncccc13)CC2`, in series [1], the inhibition at 1 µM amounted to 44%.

For the molecule `COc1cc2c(cc1OC)CN(S(=O)(=O)/C=C/c1c(-c3ccccc3)n(C)c3ccccc13)CC2`, the inhibition at 1 µM in series [1] stood at 25.4%.

Turning to `COc1cc2c(cc1OC)CN(C(=O)/C=C/c1nc(-c3ccccn3)n(C)c1-c1ccccc1)CC2`, the inhibition at 1 µM in series [1] amounted to 28.2%.

As for `COc1cc2c(cc1OC)CN(CCc1ccc(NC(=O)/C=C/c3cccc(Oc4ccc(-c5ccccn5)cc4)n3)cc1)CC2`, in series [2], the “fold change (FC)” value is listed as 33.73. In series [1], the inhibition at 1 µM came to 60.2%.

Turning to `COc1cc2c(cc1OC)CN(C(=O)/C=C/c1c3n(c4ncccc14)CCc1ccccc1-3)CC2`, in series [1], the inhibition at 1 µM amounted to 45.4%.

With `COc1ccc(NC(=O)NC(=O)/C=C/c2c(-c3ccccc3)n(C)c3ncccc23)cc1OC`, the inhibition at 1 µM in series [1] was 23.3%.

As to `COc1cc2c(cc1OC)CN(C(=O)/C=C/c1ccc(Oc3ccc(-c4ccccn4)cc3)nc1)CC2`, the inhibition at 1 µM in series [1] is 26.7%.

Turning to `COc1cc2c(cc1OC)CN(C(=O)/C=C/c1c3n(c4ccccc14)C(c1ccccc1)Oc1ccccc1-3)CC2` (stereo not given), the inhibition at 1 µM in series [1] worked out at 41.4%.

For `COc1cc2c(cc1OC)CN(C(=O)/C(F)=C/c1c(-c3ccccc3)n(C)c3ncccc13)CC2`, in series [1], the inhibition at 1 µM amounted to 12.2%.

For the molecule `COc1cc2c(cc1OC)CN(C(=O)/C=C(/c1c(-c3ccccc3)n(C)c3ncccc13)C(F)(F)F)CC2`, the inhibition at 1 µM in series [1] amounted to 32.5%.

For `COc1cc2c(cc1OC)CN(CCc1ccc(NC(=O)/C=C/c3ccc(Oc4ccc(-c5ccccn5)cc4C)nc3)cc1)CC2`, in series [2], the “fold change (FC)” value is reported as 45.12. Further, the inhibition at 1 µM in series [1] was found to be 55.1%.

With `Cn1c(-c2ccccc2)c(/C=C/C(=O)Nc2nc3ccccc3s2)c2cccnc21`, the inhibition at 1 µM in series [1] is 44.7%.

With `COc1ccc(CCN(C)CCCC(C#N)(c2ccc(OC)c(OC)c2)C(C)C)cc1OC` (stereo not given), the Activity in the series with K562/A02 was found to be 508 mm3. Moreover, the inhibition at 1 µM in series [1] is 26.1%.

As to `COc1cc2c(cc1OC)CN(C(=O)/C=C/c1c3n(c4ccccc14)C(C1CCCCC1)Oc1ccccc1-3)CC2` (stereo not given), the inhibition at 1 µM in series [1] was determined as 40.1%.

For the molecule `COc1cc2c(cc1OC)CN(CCc1ccc(NC(=O)/C=C/c3ccc(Oc4ccc(-c5ccccn5)cc4)nc3)cc1)CC2`, the inhibition at 1 µM in series [1] was determined as 41.8%.

Take `COc1cc2c(cc1OC)CN(C(=O)/C=C/c1c3n(c4ccccc14)C(c1cccs1)Oc1ccccc1-3)CC2` (stereo not given): the inhibition at 1 µM in series [1] was 44.3%.

Take `COc1ccc(CN2CC(c3c(-c4ccccc4)n(C)c4ncccc34)=CC2=O)cc1OC`: in series [1], the inhibition at 1 µM was found to be 20.7%.

Consider `COc1cc2c(cc1OC)CN(CCc1ccc(NC(=O)C(c3c(-c4ccccc4)n(C)c4ccccc34)N3CCOCC3)cc1)CC2` (stereo not given), for which, in series [2], the “fold change (FC)” value came out at 60.71. For the same molecule, in series [1], the inhibition at 1 µM was 61.7%. Besides, in series [3], the inhibition at 48 h, 10 µM was 42%.

On to `COc1cc2c(cc1OC)CN(CCc1ccc(NC(=O)/C=C/c3ccc(Oc4ccc(-c5cccnc5)cc4)nc3)cc1)CC2`, for which, in series [2], the “fold change (FC)” value is 85.62. In addition, the inhibition at 1 µM in series [1] was 62.6%. In addition, the inhibition at 48 h, 10 µM in series [3] came out at 13.9%.

`COc1cc2c(cc1OC)CN(CCc1ccc(NC(=O)/C=C/c3ccc(Oc4ccc(-c5ccccn5)cc4Br)nc3)cc1)CC2`: the “fold change (FC)” value in series [2] was 47.7. Further, the inhibition at 1 µM in series [1] stood at 60.1%.

`COc1cc2c(cc1OC)CN(CCc1ccc(NC(=O)/C=C/c3cc(-c4ccccn4)cc(C)c3Oc3ccccn3)cc1)CC2`: the “fold change (FC)” value in series [2] is given as 60.71. Besides, the inhibition at 1 µM in series [1] was determined as 64%. Besides, the inhibition at 48 h, 10 µM in series [3] stood at 17%.

As for `COc1cc2c(cc1OC)CN(CCc1ccc(NC(=O)/C=C/c3ccc(Oc4ccc(-c5ccccn5)c(C#N)c4)nc3)cc1)CC2`, the “fold change (FC)” value in series [2] came to 54.74. For the same molecule, the inhibition at 1 µM in series [1] came out at 58.3%. Further, the inhibition at 48 h, 10 µM in series [3] was 13.9%.

Regarding `COc1cc2c(cc1OC)CN(C(=O)/C=C/c1c(-c3ccccc3)nc3ccccn13)CC2`, the inhibition at 1 µM in series [1] came to 37.5%.
